Results collected from several papers.
Each line is one published result; the experiments were not run side by side.
ADRA1A: Alpha-1A adrenergic receptor (ADRA1A, Homo sapiens, UniProt P35348)
HRH2: Histamine H2 receptor (HRH2, Homo sapiens, UniProt P25021)
Tspo: Translocator protein (Tspo, Rattus norvegicus, UniProt P16257)

| Compound | target | test | setting | Ki [nM] |
| --- | --- | --- | --- | --- |
| O=C1c2ccccc2CCN1CCCCN1CCN(c2cccc(Cl)c2Cl)CC1 | ADRA1A | ligand displacement, radioligand | – | 117 |
| Cc1c(C)c2c(c(C)c1O)CCC(C)(COc1ccc(CC3SC(=O)NC3=O)cc1)O2 (stereo not shown) | Peroxisome proliferator-activated receptor delta (PPARD, Homo sapiens, UniProt Q03181) | cell-free assay | – | 26200 |
| CNc1nc2cc(OCCCCN3CCC(c4cccc(Cl)c4Cl)CC3)ccc2s1 | HRH2 | ligand displacement, radioligand | – | 330 |
| CNc1nc(C#Cc2ccc(Cl)s2)nc2c1ncn2[C@H]1[C@H](O)[C@H](O)[C@]2(C(=O)OCCC3CCCCC3)C[C@H]12 | Tspo | ligand displacement, radioligand | – | > 10000 |
| CN1CC(Oc2cnc(C#N)cc2-c2ccn3nc(NC(=O)C4CC4)cc3c2)C1 | Receptor-interacting serine/threonine-protein kinase 2 (RIPK2, Homo sapiens, UniProt O43353) | enzyme activity, inhibitor | – | 95 |
| O[C@@H]1[C@H](O)[C@@H]2C[C@@H]2[C@H]1n1cnc2c(NCc3cccc(Cl)c3)ncnc21 | Tspo | ligand displacement, radioligand | – | > 10000 |
| COc1ccc2c(c1)C(=O)N(CCN1CCN(c3ccccc3OC)CC1)C2 | ADRA1A | ligand displacement, radioligand | – | 15.9 |
| COc1cccc(OC)c1OCCNCC1COc2ccccc2O1 (stereo not shown) | ADRA1A | ligand displacement, radioligand | – | 0.18 |
| CC[C@H](NC(=O)[C@H](CS(=O)(=O)CC1CC1)N[C@@H](c1ccc(F)cc1)C(F)(F)F)C(=O)C(=O)NC1CC1 | Cathepsin S (CTSS, Homo sapiens, UniProt P25774) | enzyme activity, inhibitor, fluorescence | with preincubation | 0.13 |
| CNc1nc(C#Cc2ccc(Cl)s2)nc2c1ncn2[C@@H]1O[C@H](C(=O)OC)[C@@H](O)[C@H]1O | Tspo | ligand displacement, radioligand | – | > 10000 |
| Cc1nc2cc(OCCCCN3CCN(c4cccc(Cl)c4Cl)CC3)ccc2s1 | HRH2 | ligand displacement, radioligand | – | 680 |
| CCNc1nc(C#Cc2ccccc2)nc2c1ncn2[C@H]1[C@H](O)[C@H](O)[C@@H]2C[C@@H]21 | Tspo | ligand displacement, radioligand | – | > 10000 |
| O=C1c2ccccc2CCCN1CCCCN1CCN(c2ccccn2)CC1 | ADRA1A | ligand displacement, radioligand | – | 867 |
| CNC(=O)[C@@]12C[C@@H]1[C@@H](n1cnc3c(NC)nc(C#Cc4ccc(Br)s4)nc31)[C@H](O)[C@@H]2O | Tspo | ligand displacement, radioligand | – | > 10000 |
| CC[Si](C#Cc1ccc2c(c1)C=C([N+](=O)[O-])C(C(F)(F)F)O2)(CC)CC (stereo not shown) | Tspo | cell-free assay, radioligand | – | 500 |
| CNC(=O)[C@@]12C[C@@H]1[C@@H](n1cnc3c(NC)nc(C#Cc4ccc(Cl)s4)nc31)[C@H](O)[C@@H]2O | Tspo | cell-free assay, radioligand | – | 859 |
